According to ChEMBL document CHEMBL4342526, “Exploration of the Structural Space in 4(3H)-Quinazolinone Antibacterials” (J Med Chem, 2020):
≈ marks a conversion by molar mass, not a printed value.

What was measured:
[1] = Volume of distribution in ICR mouse at 10 mg/kg, iv by UV-UPLC analysis; assay type: ADME, organism-based; details: in vivo
Method in brief: (§1)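 Female ICR mice, 6–8 weeks old, 20–25 g. Each received 50 μL by tail-vein injection (5 or 10 mg/kg) of a filter-sterilized 2 or 4 mg/mL solution in 20% DMSO/10% Tween-80/70% water. Terminal blood was collected and plasma harvested by centrifugation. Plasma was precipitated with acetonitrile containing internal standard, and the supernatant was analyzed by C18 UPLC with UV detection at 285 nm.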

[2] = AUC (0 to last) in ICR mouse at 10 mg/kg, po administered via gavage by UV-UPLC analysis; assay type: ADME, organism-based; parameters: dose 10 mg/kg, time 0 - last, route oral; details: in vivo
Staphylococcus aureus [3] = assay: Selectivity ratio of MIC for Staphylococcus aureus ATCC 29213 in presence of bovine serum albumin to MIC for Staphylococcus aureus ATCC 29213 in absence of bovine serum albumin; assay type: functional
Method in brief: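 S. aureus ATCC29213 MIC was run by CLSI microdilution in cation-adjusted Mueller–Hinton broth plus 2% NaCl, with and without 0.5% bovine serum albumin. Compounds were two-fold serially diluted in triplicate, inoculum was 5 × 10^5 CFU/mL, and plates were incubated at 37 °C for 16–20 h. The endpoint was the lowest concentration with no visible growth.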

[4] = Protein binding in human plasma at 10 uM measured after 6 hrs UV-UPLC based rapid equilibrium dialysis method; assay type: ADME, cell-free
Method in brief: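 Rapid equilibrium dialysis: human plasma was cleared by centrifugation and spiked from a 1 mM DMSO stock to a final 10 μM, against 0.1 M PBS pH 7.4. Dialysis ran 6 h at 37 °C with orbital shaking. Buffer (free) and plasma (total) aliquots were mixed with internal standard in acetonitrile and measured by UPLC-UV at 285 nm. B% = (Cp−Cf)/Cp×100.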

Bacillus cereus = assay: Antibacterial activity against Bacillus cereus ATCC 13061 measured after 16 to 20 hrs by microdilution method; assay type: functional
Method in brief: (§2)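 CLSI broth microdilution: two-fold serial dilutions in triplicate in cation-adjusted Mueller–Hinton broth with 2% NaCl, inoculum 5 × 10^5 CFU/mL, incubated at 37 °C for 16–20 h. MIC is the lowest concentration preventing visible growth.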

[5] = Time at which plasma concentration stays above in vitro MIC for clindamycin/erythromycin/spectinomycin-resistant mec-positive Staphylococcus aureus NRS70 in ICR mouse at 10 mg/kg, iv; assay type: ADME, organism-based; details: in vivo
Method in brief: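 Female ICR mice given single iv tail-vein dose (50 μL of 2 or 4 mg/mL in 20% DMSO/10% Tween-80/70% water); terminal blood at 5, 40 min, 2, 4, 8 h, n = 2 per time point; plasma acetonitrile-precipitated with internal standard, UPLC-UV 285 nm on C18; time above MIC read from concentration profile.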

Staphylococcus aureus [6] = assay: Bacteriostatic activity against clindamycin/erythromycin/spectinomycin-resistant mec-positive Staphylococcus aureus NRS70 assessed as log reduction in bacterial count at 0.5 to 16 times MIC by time-kill assay; assay type: functional
[7] = tested on: Staphylococcus haemolyticus; assay: Antibacterial activity against Staphylococcus haemolyticus ATCC 29970 measured after 16 to 20 hrs by microdilution method; assay type: functional; method in brief: as §2
[8] = AUC (0 to last) in ICR mouse at 10 mg/kg, iv by UV-UPLC analysis; assay type: ADME, organism-based; parameters: dose 10 mg/kg, time 0 - last, route intravenous; details: in vivo; method in brief: as §1
Staphylococcus aureus [9] = assay: Bactericidal activity against methicillin resistant Staphylococcus aureus NRS70 infected in ICR mouse model of neutropenic thigh infection assessed as log reduction in bacterial count in thigh at 40 mg/kg, sc administered at 8 hrs interval for 3 times starting from 1 hr post infection and measured 24 hrs post infection; assay type: functional
Method in brief: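 Female ICR mice (6–8 weeks, 20–25 g) made neutropenic with cyclophosphamide 200 mg/kg ip at 4 and 1 days pre-infection; 0.1 mL NRS70 at 1 × 10^6 CFU/mL in brain heart infusion injected into right thigh; drug in 10% DMSO/90% water sc every 8 h ×3 from 1 h post-infection; thigh CFU counted at 24 h; n = 8/group; mean ± SEM, one-way ANOVA with Tukey test.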

N#Cc1ccc(/C=C/c2nc3ccccc3c(=O)n2-c2cc(C(=O)O)ccc2F)cc1
Vd [1]: 0.19 L/kg | AUClast [2]: 840 µg·min/mL | selectivity ratio (Staphylococcus aureus [3]): <=4 | PPB [4]: 95.4% | MIC (Bacillus cereus): > 128 µg/mL | T>MIC [5]: 4 h | log(activity) (Staphylococcus aureus [6]): <3 | MIC [7]: 4 µg/mL (≈ 9.72 µM) | AUClast [8]: 1290 µg·min/mL | log(activity) (Staphylococcus aureus [9]): 0.78
